Assays:
[1] = Stability of analytes in rat plasma QC samples and postpreparative stability; format: in vitro ADME; conditions: for Stability in rat plasma, recovered percentage: QC samples (0.1, 0.5, and 5.0 μg/mL); for Postpreparative stability: prepared samples, 24 h storage at 4°C
In short: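 Drug-free rat plasma was spiked to give QC samples at 0.1, 0.5 and 5.0 μg/mL. Samples were stored at room temperature or -20°C. For postpreparative stability, extracted samples were held at 4°C. Samples were extracted with acetonitrile plus isoliquiritin IS and quantified by C18 water/acetonitrile gradient HPLC-UV at 330 nm. Results are given as percent recovered.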

[2] = ref Park et al., 21, cited from earlier work
[3] = 12 h storage at room temperature

Row | SMILES | Stability in rat plasma, recovered percentage ([1]; 4-weeks storage at -20°C) | Stability in rat plasma, recovered percentage [1, 3] | Postpreparative stability [1] | Plasma level after intravenous administration ([2]; intravenous administration of decursin) | Hepatic first-pass metabolism [2]
1 | CC1(C)Oc2cc3oc(=O)ccc3cc2C[C@@H]1O [Decursinol, decursinol] | 100.9 ± 5.9% | 89.9 ± 10.6% | 97.8 ± 5.4% |  | 
2 | CC(C)(O[C@@H]1O[C@H](CO)[C@@H](O)[C@H](O)[C@H]1O)[C@H]1Cc2cc3ccc(=O)oc3cc2O1 [Nodakenin, nodakenin] | 99.0 ± 4.4% | 97.8 ± 7.1% | 100.5 ± 6.1% |  | 
3 | CC(C)=CC(=O)O[C@H]1Cc2cc3ccc(=O)oc3cc2OC1(C)C [decursin] |  |  |  | rapidly decreased | extensive hepatic first-pass metabolism

Source: paper PMC3969656 (Pharmacognosy Magazine, 2014)
